Data on 11 molecules can be found in ChEMBL document CHEMBL1154252, “Nitric oxide scavenging lignans from Vitex negundo seeds” (J Nat Prod, 2009).

pIC50: −log10 of the molar value.

The subject of data set [1] is RAW264.7. Description: Antiinflammatory activity against mouse RAW264.7 cells assessed as inhibition of LPS-induced nitric oxide production after 24 hrs by Griess reagent method. The data set is classed as functional, cell-based. The settings on record: RAW264.7, 24 h. In a few lines:
(§1)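 RAW 264.7 macrophages seeded at 10^5 cells/well, co-incubated with compound and LPS (1 µg/mL) for 24 h. Nitrite in supernatant measured by Griess reagent: supernatant mixed in turn with 1% sulfanilamide and 0.1% naphthylethylenediamine in 2.5% phosphoric acid, absorbance read at 548 nm. n = 4, mean ± SD; L-nitroarginine as positive control, LPS alone as negative control.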
On the technique in general: Griess reagent forms a coloured azo dye with nitrite.

The test system of data set [2] is RAW264.7. Description: Antiinflammatory activity against mouse RAW264.7 cells assessed as inhibition of LPS-induced nitric oxide production at 1 uM after 24 hrs by Griess reagent method. The class given is functional. The conditions noted are these: RAW264.7, 24 h. In a few lines:
as §1

Data set [3] concerns RAW264.7. Put plainly: Cytotoxicity against LPS-stimulated mouse RAW264.7 cells up to 1 uM after 24 hrs by MTT assay. The data set is classed as cell-based. The conditions noted are these: raw264.7, 24 h. An outline of the steps:
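After supernatant removal for Griess assay, LPS-treated RAW 264.7 cells given fresh medium with 2 mg/mL MTT. Incubated 3 h at 37 °C, 5% CO2. Formazan dissolved in DMSO and absorbance measured at 570 nm.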

On to `COc1cc([C@H]2c3cc(O)c(OC)cc3C=C(C=O)[C@@H]2CO)ccc1O`, for which, in data set [1], the pIC50 (usually −log10 of the IC50, conventionally taken in molar units) was 5.45. Also, the inhibition (usually the percentage by which the read-out fell short of the control) at 1 µM in data set [2] was determined as 34.4%. Further, in data set [3], the Activity entry is “Non-toxic”.
As for `N=C(NCCC[C@H](N)C(=O)O)N[N+](=O)[O-]` [NITROARGININE], in data set [1], the pIC50 was 4.36. Also, the inhibition at 1 µM in data set [2] came out at 2.53%.
In the case of `COc1cc(-c2c3c(cc4cc(OC)c(O)cc24)C(=O)NC3)ccc1O` [VITEDOAMINE A], in data set [1], the pIC50 is 5.82. In addition, in data set [2], the inhibition at 1 µM was 43.3%. In addition, the Activity entry in data set [3] was “Non-toxic”.
For `COc1cc(-c2c3c(cc4cc(OC)c(O)cc24)CNC3=O)ccc1O` [VITEDOAMINE B], the pIC50 in data set [1] is 6.06. The inhibition at 1 µM in data set [2] stood at 56.2%. Besides, the Activity result in data set [3] was “Non-toxic”.
Consider `COc1cc([C@H]2c3cc(O)c(O)cc3C=C(C=O)[C@@H]2CO)ccc1O` [VITEXDOIN A], for which the pIC50 in data set [1] is 6.42. For the same molecule, the inhibition at 1 µM in data set [2] came out at 67%. For the same molecule, the Activity result in data set [3] is listed as “Non-toxic”.
For the molecule `COc1cc(-c2cc(C=O)cc3ccc(O)c(OC)c23)ccc1O` [VITEXDOIN B], the pIC50 in data set [1] is 6.70. Further, the inhibition at 1 µM in data set [2] was determined as 80.8%. For the same molecule, the Activity entry in data set [3] was “Non-toxic”.
For the molecule `COc1cc(-c2c(C=O)ccc3cc(OC)c(O)cc23)ccc1O` [VITEXDOIN C], in data set [1], the pIC50 was 6.24. Further, the inhibition at 1 µM in data set [2] worked out at 61.7%. For the same molecule, the Activity result in data set [3] was “Non-toxic”.
On to `COc1cc(-c2c(C=O)c(O)cc3cc(OC)c(O)cc23)ccc1O` [VITEXDOIN D], for which the pIC50 in data set [1] was 6.89. Further, the inhibition at 1 µM in data set [2] was 91.1%. Also, in data set [3], the Activity entry was “Non-toxic”.
Take `COc1cc(-c2cc(C=O)c(O)c3cc(OC)c(O)cc23)ccc1O` [VITEXDOIN E]: the pIC50 in data set [1] is 6.82. Besides, the inhibition at 1 µM in data set [2] was found to be 84.2%. Besides, the Activity entry in data set [3] is “Non-toxic”.
For the molecule `COc1cc(-c2cc(C=O)cc3cc(OC)c(O)cc23)ccc1O` [VITROFOLAL E], the pIC50 in data set [1] is 6.30. In data set [2], the inhibition at 1 µM came out at 63.2%.
On to `COc1cc(-c2c(O)c(C=O)cc3cc(OC)c(O)cc23)ccc1O` [VITROFOLAL F], for which the pIC50 in data set [1] was 6.96. In addition, the inhibition at 1 µM in data set [2] came out at 95.8%. Besides, the Activity entry in data set [3] is given as “Non-toxic”.
